Efflux pump inh: inhibitors of Candida antifungal efflux pumps expressed in yeast. S. cerevisiae Candida pump triplex, Nile Red efflux. inhibition, % at 10 µM. actives 0.44% (n = 330,000). AID 485275;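 active means plate passing quality check with inhibition over a set limit, or well fluorescence over plate mean plus 4 SD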;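 further: Nile Red retained in pooled yeast measured as flow cytometry median fluorescence; 0% = buffer negative control and 100% = Enniatin B positive control; higher means more Nile Red kept so more efflux inhibition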
ARFGAP1 inhibitor: rat ARFGAP1 inhibition; actives 0.26% (n = 360,000); inhibition, % at 16.5 µM; AID 651572; Q62848; Arfgap1-stimulated ARF1 GTP hydrolysis, GDP FP detection;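 active means inhibition above a per-plate limit, mean inhibition of low control wells plus 3 SD, cut at about 25% in these data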;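 further: 0% = DMSO wells with enzyme and 100% = wells lacking Arfgap1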
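Assay system: purified rat His6-Arfgap1 residues 1-136 (GAP domain); Reagent: human Δ17 ARF1 bound to GTP; Dosing: 16.5 µM single point, 1.26% DMSO; Times: GTP hydrolysis reaction 2 h at 25 °C; Signal: FP, GDP Alexa 633 tracer displaced from anti-GDP antibody, 620/688 nm; Measure: % inhibition from polarization.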
Rtt109 Vps75: blocks Candida albicans Rtt109/Vps75 acetyltransferase activity | purified Rtt109/Vps75, ThioGlo CoA-SH fluorescence, 4 h | inhibition, % at 34.9 µM | actives 0.16% (n = 330,000);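 active means inhibition of at least 50% in every replicate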
Target sequence (Q5AAJ8 whole entry, looked up): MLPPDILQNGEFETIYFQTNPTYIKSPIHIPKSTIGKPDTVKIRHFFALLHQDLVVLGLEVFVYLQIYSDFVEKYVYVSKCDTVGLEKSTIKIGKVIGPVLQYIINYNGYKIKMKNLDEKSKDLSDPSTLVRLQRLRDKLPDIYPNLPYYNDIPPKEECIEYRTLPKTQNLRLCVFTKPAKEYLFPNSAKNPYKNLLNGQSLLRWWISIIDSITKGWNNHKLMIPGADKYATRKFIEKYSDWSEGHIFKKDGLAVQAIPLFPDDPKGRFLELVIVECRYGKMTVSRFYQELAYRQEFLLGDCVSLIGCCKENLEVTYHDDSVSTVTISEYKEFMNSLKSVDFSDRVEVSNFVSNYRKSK
FGF22 binding: shifts melting point of recombinant human FGF22 | Q9HCT0 | recombinant FGF22 thermal shift, SYPRO orange fluorescence; percent of sucrose octasulfate shift, DMSO zero | activity (Tm shift, normalised), % at 9.99 µM | actives 1.5% (n = 340,000) | AID 651658;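 active means mean Tm shift, scaled 0 neutral to 100 positive control, at about 1.3% or above, every replicate too, limit read from the data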
Target sequence (Q9HCT0 whole entry, looked up): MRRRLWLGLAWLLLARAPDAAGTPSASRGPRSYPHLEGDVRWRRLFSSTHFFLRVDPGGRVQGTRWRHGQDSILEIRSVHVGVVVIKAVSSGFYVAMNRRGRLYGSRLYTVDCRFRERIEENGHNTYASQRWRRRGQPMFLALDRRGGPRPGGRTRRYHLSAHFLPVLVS
ASAP1 GAP inh: ASAP1 ArfGAP inhibition. Q9ULH1. ASAP1-stimulated ARF1 GTP hydrolysis, GDP FP detection. inhibition, % at 16.5 µM. actives 0.19% (n = 360,000). AID 624377; in the data active means inhibition above about 25%;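 further: 0% = vehicle with enzyme and substrate and 100% = no enzyme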
Cmpd fluor yeast: compound fluorescence in yeast efflux pump counter-screen | shares compounds with Efflux pump inh | S. cerevisiae AD/pABC3, flow cytometry | fluorescence ratio to DMSO, % at 10 µM | actives 4% (n = 1,700);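 active means fluorescence ratio to DMSO above its plate's cutoff, the plate mean ratio plus 5 SD, cut at about 210% in these data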;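 further: unstained yeast with no Nile Red so the signal is compound autofluorescence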
Mdr1 pump inh: inhibitors of Candida albicans Mdr1 efflux pump; shares compounds with Efflux pump inh; S. cerevisiae AD/CaMDR1, Nile Red efflux, flow cytometry; inhibition, % at 10 µM; actives 1% (n = 1,700); AID 588518; in the data active means inhibition above about 26%;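 further: 0% = DMSO vehicle and 100% = reference inhibitor; higher means more Nile Red retained so more efflux inhibition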
Cdr2 pump inh: Candida Cdr2 efflux pump inhibition. shares compounds with Efflux pump inh. S. cerevisiae AD/CaCDR2, Nile Red retention, flow cytometry. Nile Red retention ratio vs DMSO, % at 10 µM. actives 4% (n = 1,700). AID 588520; in the data active means Nile Red retention ratio vs DMSO above about 190%;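 further: higher ratio means more blocking of Cdr2 efflux of the dye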
CaCdr1 efflux inh: inhibitors of Candida albicans Cdr1 efflux pump; shares compounds with Efflux pump inh; S. cerevisiae AD/CaCDR1, Nile Red efflux, flow cytometry; inhibition, % at 10 µM; actives 1% (n = 1,700); AID 588522;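 active means inhibition above the screen-wide mean plus twice its standard deviation, cut at about 32% in these data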
* marks the source's active call; other numbers are inactive results; nt = no result given. This is a sample that favours compounds with a hit; in the whole collection about 1.9% have one here.

SMILES | Efflux pump inh | ARFGAP1 inhibitor | Rtt109 Vps75 | FGF22 binding | ASAP1 GAP inh | Cmpd fluor yeast | Mdr1 pump inh | Cdr2 pump inh | CaCdr1 efflux inh
CCCN(CC(=O)Nc1ccc(F)c(F)c1F)C(=O)c1ccc2c(=O)n3c(nc2c1)CCC3 | 0 | 0 | 6 | nt | 8 | nt | nt | nt | nt
CCOc1ccccc1Cn1c(=O)sc2ccccc21 | 0 | -13 | 16 | 43* | -3 | nt | nt | nt | nt
CC1(C(=O)NS(=O)(=O)c2cccc(C#N)c2)CCN1C(=O)C1(c2ccccc2)CC1 (stereo unspecified) | nt | 0 | nt | 0 | -1 | nt | nt | nt | nt
C[C@@H]1CN([C@H](C)CO)C(=O)c2cc(NS(=O)(=O)c3cn(C)cn3)ccc2O[C@@H]1CN(C)Cc1ccccc1 | nt | nt | nt | 0 | nt | nt | nt | nt | nt
CC(=O)CSc1nc(N)c(C#N)c(-c2cccs2)c1C#N | 0 | -5 | 14 | nt | -8 | nt | nt | nt | nt
COc1cc(/C=C(\C#N)c2ccccn2)ccc1OCc1ccccc1 | 0 | 1 | -9 | 0 | 14 | nt | nt | nt | nt
COc1ccc(CNCCC(c2ccc(F)cc2)c2ccc(OC)cc2)cc1 (stereo unspecified) | 10* | -2 | 13 | nt | -3 | 96 | 0 | 109 | 0
CC(=O)N(CCC(Cc1ccccc1)c1ccco1)Cc1ccco1 (stereo unspecified) | 0 | -5 | 53* | 0 | -9 | nt | nt | nt | nt
CC1=CC(C)(C)N(C(=O)CCl)c2ccccc21 | 0 | -3 | -8 | 43 | 14 | nt | nt | nt | nt
Cc1cccc(CS(=O)(=O)Cc2ccc(C(=O)NCc3ccco3)o2)c1 | 13* | -7 | -7 | 0 | -2 | 109 | 0 | 101 | 0
CC1=C(C(=O)OC(C)C)C2(O)C(=O)c3ccccc3C2(O)N1 (stereo unspecified) | 0 | 19 | 1 | nt | -5 | nt | nt | nt | nt
COc1cc(/C=C/C(=O)c2ccc([N+](=O)[O-])o2)ccc1O | 0.8* | 4 | 2 | 0 | 4 | 188 | 0 | 161 | 0
BrC(=C\c1ccccc1)/C=N/Nc1nc2ccccc2[nH]1 | 2.5* | 5 | 8 | nt | -5 | 94 | 0 | 104 | 0
COc1ccc(NS(=O)(=O)c2csc(C(N)=O)c2)cc1OC | 0 | 1 | -4 | 0 | -6 | nt | nt | nt | nt
CCC(C)N(C(=O)Cn1nnc(-c2ccc(F)cc2)n1)C1CCS(=O)(=O)C1 (stereo unspecified) | 0.5* | 4 | -6 | 0 | 6 | 114 | 1 | 123 | 0
Nc1ncc2c(n1)-c1cc(Cl)ccc1SC2 | 0.6* | -12 | 12 | 0 | 1 | 114 | 0 | 112 | 0
OC(CNCC1CCCO1)COc1ccc(OCC(O)CNCC2CCCO2)cc1 (stereo unspecified) | 0 | nt | -5 | nt | nt | nt | nt | nt | nt
Cc1ccc(S(=O)(=O)Nc2ccc3c(c2)C(=O)N([C@@H](C)CO)C[C@H](C)[C@H](CN(C)C(=O)CCCN(C)C)OCCCC[C@H](C)O3)cc1 | nt | nt | nt | 0 | nt | nt | nt | nt | nt
CN1C(=O)c2cc(NC(=O)c3ccccc3)ccc2OC[C@@H]2O[C@H](CC(=O)NC3CCCC3)CC[C@H]21 | nt | nt | nt | 0 | nt | nt | nt | nt | nt
O=C(Nc1nnc(-c2ccc(F)cc2)s1)Nc1ccccc1F | 0.8* | 1 | nt | 0 | -2 | 102 | 0 | 108 | 0
CCCCN1C(=S)NC[C@@H]1Cc1cccc2ccccc12 | 0 | -6 | -19 | 0 | -3 | 92 | 0 | 95 | 0
C[C@H]1CCCCO[C@H](CN(C)C(=O)Nc2ccc(C(F)(F)F)cc2)[C@@H](C)CN([C@@H](C)CO)C(=O)c2cc(NC(=O)CCC(F)(F)F)ccc2O1 | nt | nt | nt | -1 | nt | nt | nt | nt | nt
Cc1nn2c3c(cnc2c1-c1ccccc1)C(=O)CCC3 | 0.6* | 4 | -7 | nt | 1 | 106 | 0 | 103 | 0

High-throughput results as filed in PubChem.
